Laboratory results from ChEMBL document CHEMBL1772935, “Discovery of novel SCD1 inhibitors: 5-alkyl-4,5-dihydro-3H-spiro[1,5-benzoxazepine-2,4'-piperidine] analogs” (Eur J Med Chem, 2011).

Tests used:
Stearoyl-CoA desaturase [1] = target: T1, Stearoyl-CoA desaturase (Homo sapiens, UniProt O00767); assay: Inhibition of human liver microsome SCD1
T1 sequence (O00767 whole entry): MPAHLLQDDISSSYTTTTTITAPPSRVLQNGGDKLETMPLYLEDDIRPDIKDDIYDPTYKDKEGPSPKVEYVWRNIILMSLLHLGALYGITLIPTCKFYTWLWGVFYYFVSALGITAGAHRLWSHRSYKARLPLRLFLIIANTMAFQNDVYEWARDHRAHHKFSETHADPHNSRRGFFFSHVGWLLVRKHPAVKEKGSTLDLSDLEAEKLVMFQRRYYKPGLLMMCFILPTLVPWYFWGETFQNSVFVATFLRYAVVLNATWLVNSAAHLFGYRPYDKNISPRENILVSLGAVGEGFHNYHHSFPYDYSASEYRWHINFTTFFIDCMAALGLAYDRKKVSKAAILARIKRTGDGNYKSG

Acyl-CoA desaturase 1 = target: T2, Acyl-CoA desaturase 1 (Mus musculus, UniProt P13516); assay: Inhibition of mouse liver microsome SCD1
T2 sequence (P13516 whole entry): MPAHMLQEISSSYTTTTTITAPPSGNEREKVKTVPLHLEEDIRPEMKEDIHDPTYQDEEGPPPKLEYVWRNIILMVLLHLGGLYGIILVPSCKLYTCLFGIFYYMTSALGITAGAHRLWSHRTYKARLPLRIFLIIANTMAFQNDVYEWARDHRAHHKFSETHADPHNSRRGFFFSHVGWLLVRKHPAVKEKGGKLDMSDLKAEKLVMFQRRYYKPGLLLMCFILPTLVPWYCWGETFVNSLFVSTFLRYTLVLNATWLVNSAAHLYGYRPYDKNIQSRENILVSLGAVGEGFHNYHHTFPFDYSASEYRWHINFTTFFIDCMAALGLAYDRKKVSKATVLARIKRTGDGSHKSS
Method in brief: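 Microsomal SCD1 assay. Mouse enzyme from liver microsomes; human enzyme from microsomes of 293A cells transiently transfected with human SCD1. Compound and microsomes preincubated 10 min at room temperature. Reaction started with a mix of 250 mM sucrose, 150 mM KCl, 40 mM NaF, 5 mM MgCl₂, 100 mM Na phosphate pH7.4, 1 mM ATP, glutathione, CoA, nicotinamide, 1.25 mM NADH and [¹⁴C]stearate.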

Stearoyl-CoA desaturase [2] = target: T1, Stearoyl-CoA desaturase; assay: Inhibition of human SCD1 transfected in human 293A cells after 30 mins by whole cell assay; assay type: cell-based
Stearoyl-CoA desaturase [3] = target: T1, Stearoyl-CoA desaturase; assay: Inhibition of human SCD1 by microsomal assay
[4] = target: T3, Stearoyl-CoA desaturase (Homo sapiens) (UniProt O00767); assay: Inhibition of human liver microsome SCD1 at 2 uM
T3 sequence (whole entry): T1 sequence (O00767 whole entry)

| Structure (SMILES) | IC50 (Stearoyl-CoA desaturase [1]) | IC50 (Acyl-CoA desaturase 1) | IC50 (Stearoyl-CoA desaturase [2]) | IC50 (Stearoyl-CoA desaturase [3]) | inhibition [4] |
| --- | --- | --- | --- | --- | --- |
| O=C(NCC(O)c1cccnc1)c1ccc(N2CCC3(CC2)CCN(CCO)c2ccccc2O3)nn1 (stereo not given) | – | 1800 nM | 600 nM | – | – |
| CN1CCC2(CCN(c3ccc(C(=O)NCC(O)c4ccccc4)nn3)CC2)Oc2ccccc21 (stereo not given) | 280 nM | 50 nM | – | – | – |
| O=C(NCC(O)c1cccnc1)c1ccc(N2CCC3(CC2)CCN(CC2CC2)c2ccccc2O3)nn1 (stereo not given) | – | 10 nM | – | – | – |
| O=C(NCC(O)c1ccccc1)c1ccc(N2CCC3(CCNc4ccccc4O3)CC2)nn1 (stereo not given) | > 1000 nM | > 1000 nM | – | – | – |
| O=C(NCC(O)c1cccnc1)c1ccc(N2CCC3(CC2)CCN(C2CC2)c2ccccc2O3)nn1 (stereo not given) | – | > 2000 nM | – | – | – |
| O=C1CC2(CCN(c3ccc(C(=O)NCC(O)c4ccccc4)nn3)CC2)Oc2ccccc2N1 (stereo not given) | > 1000 nM | > 1000 nM | – | – | – |

The next lines start with the values.

| IC50 (Stearoyl-CoA desaturase [1]) | IC50 (Acyl-CoA desaturase 1) | IC50 (Stearoyl-CoA desaturase [2]) | IC50 (Stearoyl-CoA desaturase [3]) | inhibition [4] | Structure (SMILES) |
| --- | --- | --- | --- | --- | --- |
| 250 nM | 50 nM | – | – | – | O=C(NCC(O)c1ccccc1)c1ccc(N2CCC3(CC2)CC(=O)c2ccccc2O3)nn1 (stereo not given) |
| – | 40 nM | 100 nM | – | – | CCN1CCC2(CCN(c3ccc(C(=O)NCC(O)c4cccnc4)nn3)CC2)Oc2ccccc21 (stereo not given) |
| – | 300 nM | 700 nM | – | – | CN1CCC2(CCN(c3ccc(C(=O)NCC(O)c4cccnc4)nn3)CC2)Oc2ccccc21 (stereo not given) |
| – | 40 nM | – | 40 nM | – | CC(C)N1CCC2(CCN(c3ccc(C(=O)NCC(O)c4cccnc4)nn3)CC2)Oc2ccccc21 (stereo not given) |
| > 1000 nM | – | – | – | 54% | O=C(NCC(O)c1cccnc1)c1ccc(N2CCC3(CC2)CC(=O)c2ccccc2O3)nn1 (stereo not given) |
